From ChEMBL document CHEMBL1221188, “Small-molecule activation of procaspase-3 to caspase-3 as a personalized anticancer strategy” (Nat Chem Biol, 2006)
Active and inactive are the calls of the source. The calls are words filed in the database; no cut-off is given here.

Key:
[1] = target: T1, Caspase-3 (Homo sapiens, UniProt P42574); assay: Activation of N-terminal His6-tagged recombinant procaspase-3 expressed in Escherichia coli assessed as hydrolysis of acetyl-DEVD-p-nitroanilide after 2 hrs by SDS-PAGE
T1 sequence (P42574 whole entry): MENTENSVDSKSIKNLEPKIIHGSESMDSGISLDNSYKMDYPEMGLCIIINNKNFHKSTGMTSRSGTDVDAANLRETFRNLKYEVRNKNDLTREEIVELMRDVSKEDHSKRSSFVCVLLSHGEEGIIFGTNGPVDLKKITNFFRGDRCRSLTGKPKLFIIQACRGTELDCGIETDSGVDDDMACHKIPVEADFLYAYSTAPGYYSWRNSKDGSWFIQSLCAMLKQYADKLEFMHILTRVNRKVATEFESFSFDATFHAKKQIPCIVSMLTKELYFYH

[2] = target: Caspase-3 (Homo sapiens, UniProt P42574, D179A); assay: Activation of N-terminal His6-tagged recombinant procaspase-3 D179A mutant expressed in Escherichia coli assessed as hydrolysis of acetyl-DEVD-p-nitroanilide after 2 hrs by SDS-PAGE; conditions: in the assay text read “by spectrophotometry” for “by SDS-PAGE”
Sequence of Caspase-3 (Homo sapiens, UniProt P42574, D179A) (P42574 176-277 D179A limits assumed, one chain of several): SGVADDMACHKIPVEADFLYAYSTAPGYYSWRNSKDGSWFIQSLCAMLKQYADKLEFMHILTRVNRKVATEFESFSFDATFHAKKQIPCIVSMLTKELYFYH
Summary of the method: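 Alanine substitution in the procaspase-3 safety-catch Asp-Asp-Asp triad (Asp179, Asp180, Asp181). The wild-type or mutant proenzyme was incubated with a range of compound concentrations for 12 h at 37 °C. Ac-DEVD-pNA was then added and absorbance at 405 nm was read every 2 min for 2 h. Activity was taken from the linear-phase slope and expressed as relative increase per mutant.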

[3] = system: HL-60; assay: Induction of apoptosis in human HL60 cells assessed viable cells at 100 uM after 20 hrs using annexin V-propidium iodide staining by flow cytometry; format: functional
Summary of the method: (§1)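 HL-60 cells treated 20 h at 37 °C with 100 µM drug in DMSO or DMSO alone; washed, stained with annexin V–Alexa Fluor 488 (15 min, 23 °C) plus propidium iodide; flow cytometry at 525 and 675 nm, ≥50,000 cells per experiment.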

[4] = system: HL-60; assay: Induction of apoptosis in human HL60 cells assessed as chromatin condensation at 100 uM after 20 hrs measured by Hoechst-33258 staining; format: functional, cell-based
Summary of the method: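 HL-60 cells were treated 20 h with 100 µM drug in DMSO against a DMSO control. Cells were then fixed in ice-cold ethanol overnight at 4 °C and stained with Hoechst-33258 for 30 min at room temperature. Condensed chromatin was viewed microscopically at 400× magnification.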

[5] = system: HL-60; assay: Induction of apoptosis in human HL60 cells assessed as mitochondrial membrane depolarization at 100 uM after 12 hrs by fluorescence assay; format: functional, cell-based
Summary of the method: (§2)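 HL-60 cells exposed to drug in DMSO or DMSO alone for various times, stained with JC-9 dye for 10 min at room temperature, then analysed by flow cytometry at 525/675 nm on 50,000 cells. Depolarization was derived from the red-channel shift.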

[6] = system: HL-60; assay: Induction of apoptosis in human HL60 cells assessed as increase in caspase-3 activity at 100 uM after 12 hrs; format: functional, cell-based
Summary of the method: (§3)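 HL-60 cells were treated with a range of drug concentrations for various times, then washed. They were lysed by sonication in ice-cold caspase assay buffer and given Ac-DEVD-pNA. Absorbance at 405 nm was read every 2 min for 2 h, and the cleavage rate came from the linear slope.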

[7] = system: HL-60; assay: Induction of apoptosis in human HL60 cells assessed as increase in PARP1 cleavage at 10 uM after 12 hrs by fluorescence assay; format: functional, cell-based
[8] = system: HL-60; assay: Induction of apoptosis in human HL60 cells assessed as increase in PARP1 cleavage at 100 uM after 12 hrs by fluorescence assay; format: functional, cell-based
Summary of the method: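 HL-60 cells given NAD+ with or without drug for various times, then lysed in PARP buffer with 25 mM H2O2 (60 min, 37 °C). Remaining NAD+ was measured fluorometrically after KOH/acetophenone (10 min, 4 °C) and formic acid (5 min, 110 °C). PARP activity is expressed relative to control wells.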

[9] = system: HL-60; assay: Inhibition of apoptosis in human HL60 cells at 100 uM after 24 hrs using annexin V-propidium iodide staining by flow cytometry in presence of pan-caspase inhibitor Z-VAD-FMK; format: functional, cell-based
[10] = Cytotoxicity against human colon cells after 24 hrs by MTS/PMS assay; format: cell-based; conditions: Colon cell
[11] = Cytotoxicity against human colon cancer cells after 24 hrs by MTS/PMS assay; format: functional, cell-based; conditions: Cancer cell lines
[12] = system: NCI-H226; assay: Induction of apoptosis in human NCI-H226 cells isolated from BALB/c mouse xenograft assessed as DNA fragmentation at 50 mg/kg, po SID for 21 days measured after 1 week post last dose by TUNEL assay; format: functional, organism-based; design: dose 50 mg/kg
Summary of the method: (§4)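 Subcutaneous NCI-H226 tumors from nude mice dosed orally (50 or 100 mg/kg daily for 21 d in 24:1 vegetable oil/DMSO) were resected at end of study, sectioned and scored by TUNEL staining.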

[13] = system: NCI-H226; assay: Induction of apoptosis in human NCI-H226 cells isolated from BALB/c mouse xenograft assessed as DNA fragmentation at 100 mg/kg, po SID for 21 days measured after 1 week post last dose by TUNEL assay; format: functional, organism-based; design: dose 100 mg/kg; summary of the method: as §4
[14] = system: NCI-H226; assay: Antitumor activity against human NCI-H226 cells xenografted in po dosed BALB/c mouse administered SID for 21 days assessed as retardation of tumor growth measured after 1 week post last dose; format: functional, organism-based
Summary of the method: (§5)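 Male athymic BALB/c nude mice, 5 weeks old; 2 × 10^6 NCI-H226 cells injected subcutaneously into the flanks, eight mice per group, three tumors per mouse. Once tumors reached about 50 mm3 (~4 weeks), 0, 50 or 100 mg/kg was given by oral gavage in 24:1 vegetable oil/DMSO once daily for 21 d. Caliper volume (v = 0.5·a·b2) and body weight tracked; killed 1 week later.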

[15] = system: Mus musculus; assay: Toxicity in BALB/c mouse xenografted with human NCI-H226 cells assessed as effect on body weight at 50 to 100 mg/kg, po SID for 21 days measured after 1 week post last dose; format: organism-based; design: dose 50-100 mg/kg, route oral; conditions: in vivo, 168 h; summary of the method: as §5
[16] = system: ACHN; assay: Antitumor activity against human ACHN cells xenografted in BALB/c mouse assessed as tumor growth at 5 mg administered via pellet measured after 54 days of tumor implantation
Summary of the method: (§6)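 Ovariectomized female athymic BALB/c nu/nu mice; ACHN cells in Matrigel injected subcutaneously into four flanks. After 4 weeks (mean tumor area 34.3 mm2), 20-mg cholesterol pellets with 0, 1 or 5 mg drug implanted subcutaneously; six mice per group. Tumor volume v = 0.5·a·b2 measured weekly. Food intake over two consecutive 24-h periods at study end (8 weeks post-implant).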

[17] = system: NCI-H226; assay: Antitumor activity against human NCI-H226 cells xenografted in BALB/c mouse assessed as suppression of tumor metastasis at 100 mg/kg, po administered from day 1 to 4 and day 7 to 11 measured after 28 days; format: functional, organism-based; design: dose 100 mg/kg
Summary of the method: (§7)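 Male athymic nude mice received 2 × 10^6 NCI-H226 cells by tail-vein injection. Dosing was 100 mg/kg by oral gavage in 24:1 vegetable oil/DMSO once daily on days 1–4 and 7–11, against vehicle, four mice per group. Body weight was followed. At 28 d the lungs were examined, sectioned, stained and imaged for tumor burden.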

[18] = system: HL-60; assay: Induction of apoptosis in human HL60 cells assessed viable cells at 5 uM after 28 hrs using annexin V-propidium iodide staining by flow cytometry; format: functional
[19] = system: HL-60; assay: Induction of apoptosis in human HL60 cells assessed early apoptotic cells at 5 uM after 28 hrs using annexin V-propidium iodide staining by flow cytometry; format: functional
[20] = system: HL-60; assay: Induction of apoptosis in human HL60 cells assessed late apoptotic cells at 5 uM after 28 hrs using annexin V-propidium iodide staining by flow cytometry; format: functional
[21] = system: HL-60; assay: Induction of apoptosis in human HL60 cells assessed non-viable necrotic cells at 5 uM after 28 hrs using annexin V-propidium iodide staining by flow cytometry; format: functional
[22] = system: HL-60; assay: Induction of apoptosis in human HL60 cells assessed early apoptotic cells at 100 uM after 20 hrs using annexin V-propidium iodide staining by flow cytometry; format: functional; summary of the method: as §1
[23] = system: HL-60; assay: Induction of apoptosis in human HL60 cells assessed late apoptotic cells at 100 uM after 20 hrs using annexin V-propidium iodide staining by flow cytometry; format: functional; summary of the method: as §1
[24] = system: HL-60; assay: Induction of apoptosis in human HL60 cells assessed non-viable necrotic cells at 100 uM after 20 hrs using annexin V-propidium iodide staining by flow cytometry; format: functional; summary of the method: as §1
[25] = system: HL-60; assay: Induction of apoptosis in human HL60 cells assessed as increase in caspase-3 activity at 100 uM up to 2 hrs; format: functional; summary of the method: as §3
[26] = system: Mus musculus; assay: Toxicity in BALB/c mouse xenografted with human ACHN cells assessed as effect on food intake at 5 mg administered via pellet measured after 54 days of tumor implantation; format: organism-based; conditions: in vivo, other, 1296 h; summary of the method: as §6
[27] = Plasma concentration in BALB/c mouse xenografted with human ACHN cells at 5 mg administered via pellet measured after 54 days of tumor implantation; format: ADME, organism-based
[28] = system: Mus musculus; assay: Toxicity in BALB/c mouse xenografted with human NCI-H226 cells assessed as effect on body weight at 100 mg/kg, po administered from day 1 to 4 and day 7 to 11 measured after 28 days; format: organism-based; design: dose 100 mg/kg, route oral; conditions: in vivo, 672 h; summary of the method: as §7
[29] = system: NCI-H226; assay: Antitumor activity against human NCI-H226 cells isolated from BALB/c mouse xenograft assessed as decrease in metastatic tumor burden at 100 mg/kg, po administered from day 1 to 4 and day 7 to 11 measured after 28 days by imaging assay; format: functional, organism-based; design: dose 100 mg/kg; summary of the method: as §7
[30] = system: HL-60; assay: Induction of apoptosis in human HL60 cells assessed as mitochondrial membrane depolarization at 10 uM after 12 hrs by fluorescence assay; format: functional, cell-based; summary of the method: as §2
[31] = system: HL-60; assay: Induction of apoptosis in human HL60 cells assessed as increase in caspase-3 activity at 10 uM after 12 hrs; format: functional, cell-based; summary of the method: as §3

## CN1CCN(CC(=O)N/N=C/c2ccccc2O)CC1
[1]
  EC50: > 50 µM

## c1ccc(CN2CCNCC2)cc1
[1]
  EC50: > 50 µM

## O=C(CN1CCN(Cc2ccccc2)CC1)N/N=C/c1ccccc1
[1]
  EC50: > 50 µM

## c1ccc(CN2CCN(Cc3ccccc3)CC2)cc1
[1]
  EC50: > 50 µM

## C=CCc1cccc(/C=N/NC(=O)CN2CCN(Cc3ccccc3)CC2)c1O [PAC-1]
[2]
  EC50: 131 µM
[3]
  Activity: 9.8%
[4]
  Activity: Active
[5]
  Activity: inactive
[6]
  Activity: Active
[7]
  Activity: Active
[8]
  Activity: Active
[9]
  Activity: inactive
[10]
  IC50: 5.02 µM
[11]
  IC50: 0.003 µM
[12]
  Activity: Active
[13]
  Activity: Active
[14]
  inhibition: Dose-dependent effect
[15]
  Activity: Non-toxic
[16]
  Activity: Active
  inhibition: Active
[17]
  Activity: Active
[18]
  Activity: 10.26%
[19]
  Activity: 80.75%
[20]
  Activity: 8.73%
[21]
  Activity: 0.26%
[22]
  Activity: 80.2%
[23]
  Activity: 9.6%
[24]
  Activity: 0.4%
[25]
  Activity: 50%
[26]
  Activity: Non-toxic
[27]
  concentration at 1296 h: 4.4 nM
[28]
  Activity: Non-toxic
[29]
  Activity: Active

## CCOC(=O)CN1CCNCC1 [ETHYL PIPERAZINOACETATE]
[1]
  EC50: > 50 µM

## CCOC(=O)CN1CCN(Cc2ccccc2)CC1
[1]
  EC50: > 50 µM

## COc1cc([C@@H]2c3cc4c(cc3[C@@H](O[C@@H]3O[C@@H]5CO[C@@H](C)O[C@H]5[C@H](O)[C@H]3O)[C@H]3COC(=O)[C@H]23)OCO4)cc(OC)c1O
[30]
  Activity: Active
[31]
  Activity: Active
[7]
  Activity: Active
[8]
  Activity: Active

## NNC(=O)CN1CCN(Cc2ccccc2)CC1
[1]
  EC50: > 50 µM

## C/C=N/NC(=O)CN1CCN(Cc2ccccc2)CC1
[1]
  EC50: > 50 µM
